# Data taken from ChEMBL document CHEMBL5260843 (J Med Chem, 2019).
# Active and inactive are the calls of the source. The rule behind the calls is not given here.
# Legend:
# [1] = molecular target: T1, DCN1-like protein 1/NEDD8-conjugating enzyme Ubc12 (Homo sapiens, UniProt Q96GG9); assay: Inhibition of GST-tagged DCN1 PONY domain (unknown origin)/human N-terminal acetylated UBC12 (1 to 12 residues) protein-protein interaction incubated for 1 hr by HTRF analysis; type: protein assay
# [2] = molecular target: T1, DCN1-like protein 1/NEDD8-conjugating enzyme Ubc12; assay: Inhibition of biotinylated DCN1 PONY domain (unknown origin)/human N-terminal acetylated UBC12 (1 to 12 residues) protein-protein interaction incubated for 1 hr by TR-FRET analysis; type: protein assay
# MGC-803 [3] = assay: Induction of ROS generation in human MGC-803 cells at 3 uM incubated for 24 hrs by DCFH-DA staining based flow cytometry analysis (reference value: 2%); type: functional
# MGC-803 [4] = assay: Induction of ROS generation in human MGC-803 cells at 1 uM incubated for 24 hrs by DCFH-DA staining based flow cytometry analysis (reference value: 2%); type: functional
# MGC-803 [5] = assay: Induction of ROS generation in human MGC-803 cells at 0.3 uM incubated for 24 hrs by DCFH-DA staining based flow cytometry analysis (reference value: 2%); type: functional
# MGC-803 [6] = assay: Induction of ROS generation in human MGC-803 cells at 3 uM incubated for 24 hrs by DCFH-DA staining based flow cytometry analysis (reference value: 1.2%); type: functional
# MGC-803 [7] = assay: Induction of ROS generation in human MGC-803 cells at 1 uM incubated for 24 hrs by DCFH-DA staining based flow cytometry analysis (reference value: 1.2%); type: functional
# MGC-803 [8] = assay: Induction of ROS generation in human MGC-803 cells at 0.3 uM incubated for 24 hrs by DCFH-DA staining based flow cytometry analysis (reference value: 1.2%); type: functional
# MGC-803 [9] = assay: Inhibition of cullin3 neddylation in UBC/DCN1 overactivated human MGC-803 cells incubated for 24 hrs by Western blot analysis; type: cell-based
# Procedure, shortened: (§1)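 Cells in 6-well plates were exposed to compound for 24 h. MGC-803 were grown in DMEM and KYSE70 in RPMI 1640, both with 10% FBS at 37 °C and 5% CO2. Lysates were made in RIPA with protease inhibitors and quantified by BCA. 30 μg protein was run on 8% SDS-PAGE and blotted to nitrocellulose. Primary antibodies were applied overnight at 4 °C, then HRP secondaries, with ECL and film detection. GAPDH was the loading control. Run three times.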
# Cullin-1 (Homo sapiens) = Cullin-1 (Homo sapiens) (UniProt Q13616); assay: Inhibition of cullin1 neddylation in UBC/DCN1 overactivated human MGC-803 cells at 0.3 to 10 uM incubated for 24 hrs by Western blot analysis; type: cell-based; conditions: dose 0.3-10 µM; procedure, shortened: as §1
# Cullin-1 (Homo sapiens), sequence (Q13616 whole entry): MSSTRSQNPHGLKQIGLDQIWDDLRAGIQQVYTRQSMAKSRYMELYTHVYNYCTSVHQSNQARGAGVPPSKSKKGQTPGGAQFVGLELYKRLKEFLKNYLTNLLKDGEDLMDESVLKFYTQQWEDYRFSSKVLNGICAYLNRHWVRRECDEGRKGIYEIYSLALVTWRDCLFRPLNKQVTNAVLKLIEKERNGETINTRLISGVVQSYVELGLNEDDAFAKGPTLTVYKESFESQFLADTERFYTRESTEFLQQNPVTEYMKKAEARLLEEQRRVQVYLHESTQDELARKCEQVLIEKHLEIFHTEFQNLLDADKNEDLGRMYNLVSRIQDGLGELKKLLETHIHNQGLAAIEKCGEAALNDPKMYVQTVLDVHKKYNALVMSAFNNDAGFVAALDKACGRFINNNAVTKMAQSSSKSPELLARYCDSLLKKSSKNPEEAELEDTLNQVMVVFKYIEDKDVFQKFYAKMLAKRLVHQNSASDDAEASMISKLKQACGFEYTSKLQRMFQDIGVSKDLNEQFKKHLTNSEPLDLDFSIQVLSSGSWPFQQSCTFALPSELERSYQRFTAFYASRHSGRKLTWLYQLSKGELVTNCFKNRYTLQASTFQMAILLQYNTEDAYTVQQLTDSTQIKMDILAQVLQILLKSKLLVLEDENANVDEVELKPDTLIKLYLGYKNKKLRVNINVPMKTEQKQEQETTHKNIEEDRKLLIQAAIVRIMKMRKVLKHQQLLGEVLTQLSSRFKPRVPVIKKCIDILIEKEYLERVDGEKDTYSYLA
# Cullin-5 (Homo sapiens) = molecular target: T2, Cullin-5 (Homo sapiens) (UniProt Q93034); assay: Inhibition of cullin5 neddylation in UBC/DCN1 overactivated human MGC-803 cells at 0.3 to 10 uM incubated for 24 hrs by Western blot analysis; type: cell-based; conditions: dose 0.3-10 µM; procedure, shortened: as §1
# T2 sequence (whole entry): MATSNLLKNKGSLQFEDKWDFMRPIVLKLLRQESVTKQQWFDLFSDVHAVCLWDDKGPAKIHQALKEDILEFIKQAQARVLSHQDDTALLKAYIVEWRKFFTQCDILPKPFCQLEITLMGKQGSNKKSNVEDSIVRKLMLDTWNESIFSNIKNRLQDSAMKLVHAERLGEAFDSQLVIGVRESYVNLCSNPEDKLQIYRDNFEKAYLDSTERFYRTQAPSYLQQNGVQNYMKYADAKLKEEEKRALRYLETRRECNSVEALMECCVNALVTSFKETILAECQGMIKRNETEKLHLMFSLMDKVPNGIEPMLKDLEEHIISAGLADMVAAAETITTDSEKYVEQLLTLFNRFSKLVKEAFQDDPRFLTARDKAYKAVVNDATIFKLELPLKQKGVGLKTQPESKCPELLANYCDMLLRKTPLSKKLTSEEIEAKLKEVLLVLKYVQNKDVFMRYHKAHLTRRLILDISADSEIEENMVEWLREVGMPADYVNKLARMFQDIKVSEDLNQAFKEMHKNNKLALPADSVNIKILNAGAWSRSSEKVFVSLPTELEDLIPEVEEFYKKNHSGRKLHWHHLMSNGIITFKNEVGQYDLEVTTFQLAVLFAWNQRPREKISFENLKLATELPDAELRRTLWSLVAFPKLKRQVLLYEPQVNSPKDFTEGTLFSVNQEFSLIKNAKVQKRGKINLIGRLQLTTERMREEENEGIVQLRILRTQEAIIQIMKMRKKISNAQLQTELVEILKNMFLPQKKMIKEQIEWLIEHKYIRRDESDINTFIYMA
# Cullin-4B (Homo sapiens) = Cullin-4B (Homo sapiens) (UniProt Q13620); assay: Inhibition of cullin4B neddylation in UBC/DCN1 overactivated human MGC-803 cells at 0.3 to 10 uM incubated for 24 hrs by Western blot analysis; type: cell-based; conditions: dose 0.3-10 µM; procedure, shortened: as §1
# Cullin-4B (Homo sapiens), sequence (Q13620 whole entry): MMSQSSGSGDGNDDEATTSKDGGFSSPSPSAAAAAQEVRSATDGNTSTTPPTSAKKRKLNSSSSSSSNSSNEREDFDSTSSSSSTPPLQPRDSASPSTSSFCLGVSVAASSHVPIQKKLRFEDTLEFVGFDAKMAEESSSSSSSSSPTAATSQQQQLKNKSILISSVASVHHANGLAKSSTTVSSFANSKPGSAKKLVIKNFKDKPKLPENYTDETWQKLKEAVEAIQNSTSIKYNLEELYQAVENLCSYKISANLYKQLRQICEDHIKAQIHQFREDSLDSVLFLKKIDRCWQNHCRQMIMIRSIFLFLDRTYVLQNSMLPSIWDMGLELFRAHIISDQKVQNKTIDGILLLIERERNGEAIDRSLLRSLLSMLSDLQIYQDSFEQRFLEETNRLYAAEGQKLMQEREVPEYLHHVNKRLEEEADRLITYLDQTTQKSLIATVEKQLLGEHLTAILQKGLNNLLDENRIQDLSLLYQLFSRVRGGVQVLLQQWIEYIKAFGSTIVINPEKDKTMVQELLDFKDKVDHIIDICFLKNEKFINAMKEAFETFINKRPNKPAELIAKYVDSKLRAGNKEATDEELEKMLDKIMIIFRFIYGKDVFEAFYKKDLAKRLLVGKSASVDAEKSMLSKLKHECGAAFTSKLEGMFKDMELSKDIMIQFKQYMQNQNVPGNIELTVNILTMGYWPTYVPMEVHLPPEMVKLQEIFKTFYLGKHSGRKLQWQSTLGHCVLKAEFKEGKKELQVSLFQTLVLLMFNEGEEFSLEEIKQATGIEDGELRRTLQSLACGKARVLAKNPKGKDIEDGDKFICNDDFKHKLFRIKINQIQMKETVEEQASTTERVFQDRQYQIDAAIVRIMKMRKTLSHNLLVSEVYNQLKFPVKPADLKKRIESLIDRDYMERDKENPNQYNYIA
# Cullin-4A (Homo sapiens) = Cullin-4A (Homo sapiens) (UniProt Q13619); assay: Inhibition of cullin4A neddylation in UBC/DCN1 overactivated human MGC-803 cells at 0.3 to 10 uM incubated for 24 hrs by Western blot analysis; type: cell-based; conditions: dose 0.3-10 µM; procedure, shortened: as §1
# Cullin-4A (Homo sapiens), sequence (Q13619 whole entry): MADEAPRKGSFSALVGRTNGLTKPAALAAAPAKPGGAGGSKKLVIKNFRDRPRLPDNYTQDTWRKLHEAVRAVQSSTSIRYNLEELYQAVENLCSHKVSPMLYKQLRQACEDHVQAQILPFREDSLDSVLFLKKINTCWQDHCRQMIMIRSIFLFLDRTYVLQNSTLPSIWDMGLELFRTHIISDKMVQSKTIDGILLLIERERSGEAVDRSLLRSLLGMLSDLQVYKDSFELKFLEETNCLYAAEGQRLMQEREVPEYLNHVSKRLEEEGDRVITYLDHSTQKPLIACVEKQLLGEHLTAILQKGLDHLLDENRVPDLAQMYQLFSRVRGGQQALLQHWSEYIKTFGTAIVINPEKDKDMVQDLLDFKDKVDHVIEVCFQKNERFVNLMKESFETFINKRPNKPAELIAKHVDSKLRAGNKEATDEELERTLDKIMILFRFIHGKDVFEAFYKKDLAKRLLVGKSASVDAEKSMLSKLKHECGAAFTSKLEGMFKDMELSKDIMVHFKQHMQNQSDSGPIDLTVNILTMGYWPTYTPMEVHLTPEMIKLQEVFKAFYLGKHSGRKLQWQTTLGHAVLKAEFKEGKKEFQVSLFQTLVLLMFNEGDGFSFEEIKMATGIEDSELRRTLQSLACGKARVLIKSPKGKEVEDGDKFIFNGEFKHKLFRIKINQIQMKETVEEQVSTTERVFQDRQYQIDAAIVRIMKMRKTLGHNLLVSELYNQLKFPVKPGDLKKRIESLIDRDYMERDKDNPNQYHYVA
# MGC-803 [10] = assay: Inhibition of cullin2 neddylation in UBC/DCN1 overactivated human MGC-803 cells at 0.3 to 10 uM incubated for 24 hrs by Western blot analysis; type: cell-based; conditions: dose 0.3-10 µM; procedure, shortened: as §1
# MGC-803 [11] = assay: Induction of NRF2 accumulation in human MGC-803 cells 0.01 to 10 uM incubated for 24 hrs by Western blot analysis; type: functional, cell-based; conditions: dose 0.01-10 µM; procedure, shortened: as §1
# T1 sequence (Q96GG9 whole entry, the tested form may be a part): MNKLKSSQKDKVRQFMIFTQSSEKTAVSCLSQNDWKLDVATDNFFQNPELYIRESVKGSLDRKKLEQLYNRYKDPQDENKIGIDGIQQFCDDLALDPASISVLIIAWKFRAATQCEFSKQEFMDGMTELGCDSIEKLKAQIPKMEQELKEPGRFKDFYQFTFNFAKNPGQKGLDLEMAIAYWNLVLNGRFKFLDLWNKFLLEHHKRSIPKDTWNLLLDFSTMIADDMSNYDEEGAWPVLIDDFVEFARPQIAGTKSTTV
# T1 sequence (P61081 whole entry, further chain, the tested form may be a part): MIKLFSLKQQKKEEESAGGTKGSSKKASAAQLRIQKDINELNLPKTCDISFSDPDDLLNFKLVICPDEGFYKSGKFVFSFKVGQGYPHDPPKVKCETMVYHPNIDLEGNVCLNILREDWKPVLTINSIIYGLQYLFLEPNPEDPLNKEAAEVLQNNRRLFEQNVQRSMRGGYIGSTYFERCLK
SMILES,IC50 [1],other results
Cc1cc(Sc2nnnn2CCN(C)C)n2nc(SCCCc3ccccc3)nc2n1,532 nM,
CN(C)CCn1nnnc1Sc1c2c(nc3ncnn13)CCC2,61 nM,
Cc1cc(Sc2nnnn2CCN(C)C)n2nc(SCc3ccc([N+](=O)[O-])cc3)nc2n1,39 nM,
COc1ccc(CSc2nc3nc(C)cc(Sc4nnnn4CCN(C)C)n3n2)cc1,28 nM,
Cc1cc(Sc2nnnn2CCN(C)C)n2nc(SCC3CC3)nc2n1,59 nM,
Cc1cc(Sc2nnnn2CCN(C)C)n2nc(SCc3ccccc3)nc2n1,22 nM,
Cc1cc(Sc2nnnn2CCN(C)C)n2nc(SCc3ccc(C(F)(F)F)cc3)nc2n1,186 nM,
CCc1cc(Sc2nnnn2CCN(C)C)n2ncnc2n1,706 nM,
C#CCSc1nc2nc(C)cc(Sc3nnnn3CCN(C)C)n2n1,67 nM,
Oc1ccc(-n2nnnc2Sc2cc(-c3ccccc3)nc3ncnn23)cc1,3880 nM,
Cc1ccc(CSc2nc3nc(C)cc(Sc4nnnn4CCN(C)C)n3n2)cc1,78 nM,
COCCOc1cc2ncnc(Sc3nnnn3CCN(C)C)c2cc1OCCOC,> 50000 nM,
C#CCSc1nc2nc(-c3ccccc3)cc(Sc3nnnn3CCN(C)C)n2n1,79 nM,
CN(C)CCn1nnnc1Sc1cc(C2CC2)nc2ncnn12,127 nM,
Cc1cc(Sc2nnnn2CCN(C)C)n2nccc2n1,4210 nM,
CCCCN1CCC(N(Cc2ccccc2)C(=O)Nc2ccc(Cl)c(Cl)c2)CC1,,IC50 [2]: 60 nM; Activity (MGC-803 [3]): 0.2%; Activity (MGC-803 [4]): 0.5%; Activity (MGC-803 [5]): 0.7%
CCCSc1nc2nc(C)cc(Sc3nnnn3CCN(C)C)n2n1,214 nM,
Cc1cc(Sc2nnnn2CCN(C)C)n2nc(SCc3ccccc3Br)nc2n1,824 nM,
Cc1cc(Sc2nnnn2CCN(C)C)n2nc(SCc3ccc(F)c(Cl)c3)nc2n1,22 nM,
Cn1nnnc1Sc1cc(-c2ccccc2)nc2ncnn12,5820 nM,
CC(C)c1cc(Sc2nnnn2CCN(C)C)n2ncnc2n1,1360 nM,
CCC(=O)N[C@@H](Cc1nc2ccc(C(C)C)cc2s1)C(=O)N[C@H](CNC(=O)CCN1CCOCC1)C1CCCCC1,,Activity (MGC-803 [6]): 1.3%; Activity (MGC-803 [7]): 0.7%; Activity (MGC-803 [8]): 1.3%; inhibition (MGC-803 [9]): Dose-Dependent Effect; inhibition (Cullin-1 (Homo sapiens)): inactive; inhibition (Cullin-5 (Homo sapiens)): inactive; inhibition (Cullin-4B (Homo sapiens)): inactive; inhibition (Cullin-4A (Homo sapiens)): inactive; inhibition (MGC-803 [10]): inactive; Activity (MGC-803 [11]): Active
Cc1cc(Sc2nnnn2CCN(C)C)n2nc(SCc3ccccc3[N+](=O)[O-])nc2n1,24 nM,
